Key:
[1] = test system: N1S1 (rat hepatocellular carcinoma) cells; assay: [3H]-thymidine incorporation proliferation assay, N1S1; format: cell-based
Method in brief: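 N1S1 rat hepatoma cells, not serum-starved, were assayed in growth medium (RPMI 1640, 10% FBS, 2 mM L-glutamine, penicillin/streptomycin) at 1.5 × 10^4 cells/ml. […] Assays ran 24 h, or 48 h for experiments with EHNA (10 μM). [3H]-thymidine (1 μCi) was pulsed for the last 18 h, then cells were harvested and scintillation-counted.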

[2] = target: T1, hA3R (Homo sapiens, UniProt P0DMS8); assay: cAMP accumulation assay; format: cell-based
T1 sequence (P0DMS8 1-318): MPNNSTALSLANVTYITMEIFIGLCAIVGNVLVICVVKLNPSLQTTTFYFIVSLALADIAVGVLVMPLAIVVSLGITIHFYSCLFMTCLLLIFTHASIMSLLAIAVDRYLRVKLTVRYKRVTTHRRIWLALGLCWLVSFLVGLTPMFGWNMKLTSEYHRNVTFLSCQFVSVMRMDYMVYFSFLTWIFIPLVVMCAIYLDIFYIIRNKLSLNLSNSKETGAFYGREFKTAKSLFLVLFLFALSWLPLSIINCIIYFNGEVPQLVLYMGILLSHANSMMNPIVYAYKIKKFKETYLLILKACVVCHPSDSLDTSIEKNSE

[3] = test system: LNCaP (human prostate carcinoma) cells; assay: [3H]-thymidine incorporation proliferation assay, LNCaP; format: cell-based; conditions: for effect on LNCaP proliferation: 24 h
Method in brief: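 LNCaP cells were kept in RPMI 1640 with 10% FBS, then serum-starved for 18 h and assayed as monolayers in RPMI with 1% FBS at 1.5 × 10^4 cells/ml. […] Assays ran 24 h, or 48 h for experiments with EHNA (10 μM). [3H]-thymidine (1 μCi) was added for the last 18 h, then cells were harvested and counted. Three experiments in triplicate.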

[4] = test system: breast cancer cell lines lacking A3R mRNA; conditions: concentrations between 10 and 100 μM (500 μM for adenosine); cited from earlier work
[5] = target: T2, rat A3R (Rattus norvegicus, UniProt P28647); assay: Radioligand binding, [125I]-AB-MECA displacement on RBL-2H3 cell membranes
T2 sequence (P28647 1-320): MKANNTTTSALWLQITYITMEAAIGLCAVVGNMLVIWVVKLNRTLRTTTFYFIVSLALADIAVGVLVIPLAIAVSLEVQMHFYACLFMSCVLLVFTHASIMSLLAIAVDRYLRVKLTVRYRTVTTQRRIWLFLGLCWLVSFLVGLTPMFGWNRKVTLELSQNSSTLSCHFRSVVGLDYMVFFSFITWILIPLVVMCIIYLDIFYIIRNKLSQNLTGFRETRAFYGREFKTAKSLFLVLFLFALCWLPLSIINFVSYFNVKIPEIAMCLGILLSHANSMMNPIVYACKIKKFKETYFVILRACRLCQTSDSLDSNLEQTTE

[6] = in the first 4 h, mostly in metabolized form; cited from earlier work
[7] = test system: HL-60; conditions: 30 μM, in the presence of MRS1523 (10 μM) or MRS1220 (5 μM); cited from earlier work
[8] = test system: MOLT-4; conditions: 30 μM, in the presence of MRS1523 (10 μM) or MRS1220 (5 μM); cited from earlier work
[9] = phase I clinical studies; cited from earlier work
[10] = test system: LNCaP cells; assay: LNCaP proliferation with IPA in the presence of A3R antagonist MRS1523; format: cell-based, human
[11] = target: T1, hA3R; conditions: cited from earlier work

CCCCCC[C@@H]([C@@H](C)O)n1cnc2c(N)ncnc21 (racemic) [EHNA]
basal growth inhibition of N1S1 cells ([1]; EHNA 10 μM alone, without adenosine): 22%

Nc1ncnc2c1ncn2[C@@H]1O[C@H](CO)[C@@H](O)[C@H]1O [1a, Adenosine]
effect of ADA on the agonist's inhibition of cAMP production ([2]; agonist 10 μM + ADA 0.8 IU/ml): abolished the effect
inhibition of forskolin-stimulated cAMP production ([2]; agonist at 10 μM): inhibited cAMP production to a similar extent
effect on LNCaP proliferation ([3]; 25 μM): no effect
effect of EHNA on the adenosine effect in LNCaP ([3]; adenosine 25 μM + EHNA 10 μM, data not shown): did not increase the adenosine effect
effect on N1S1 proliferation ([1]; 25 μM): only a modest effect
effect on N1S1 proliferation in the presence of EHNA ([1]; adenosine 25 μM + EHNA 10 μM): almost full growth inhibition
antiproliferative effect on breast cancer cell lines lacking A3R mRNA [4]: had antiproliferative effects

CC(C)=CCNc1ncnc2c1ncn2[C@@H]1O[C@H](CO)[C@@H](O)[C@H]1O [1b, N^6-(2-isopentenyl)-adenosine]
Ki [5]: 4.69 ± 0.2 µM
fraction excreted in urine [6]: more than 50%

Nc1nc(Cl)nc2c1ncn2[C@@H]1O[C@H](CO)[C@@H](O)[C@H]1O [2-chloro-adenosine]
antiproliferative effect on breast cancer cell lines lacking A3R mRNA [4]: had antiproliferative effects

Nc1ncnc2c1ncn2[C@@H]1O[C@H](CO)C[C@H]1O [3′-deoxyadenosine]
antiproliferative effect on breast cancer cell lines lacking A3R mRNA [4]: had antiproliferative effects

CNC(=O)[C@H]1O[C@@H](n2cnc3c(NCc4cccc(I)c4)nc(Cl)nc32)[C@H](O)[C@@H]1O [Cl-IB-MECA, 2-chloro-N ^6-(3-iodobenzyl)adenosine-5′-N-methylcarboxamide]
effect on LNCaP proliferation ([3]; 0.01–10 μM): inhibited proliferation
effect on N1S1 proliferation ([1]; 0.01–10 μM, 24 h): inhibited proliferation
growth of HL-60 [7]: inhibited growth
growth of MOLT-4 [8]: inhibited growth
antiproliferative effect on breast cancer cell lines lacking A3R mRNA [4]: had antiproliferative effects

CNC(=O)[C@H]1O[C@@H](n2cnc3c(NCc4cccc(I)c4)ncnc32)[C@H](O)[C@@H]1O [IB-MECA]
tolerability [9]: tolerated very well
antiproliferative effect on breast cancer cell lines lacking A3R mRNA [4]: had antiproliferative effects

CCCOC(=O)c1c(-c2ccccc2)nc(CC)c(C(=O)SCC)c1CCC [MRS1523]
blockade of the antiproliferative effect of IPA on LNCaP ([10]; IPA 1 μM, MRS1523 0.01–1 μM): small, although still significant at higher concentrations
blockade of the antiproliferative effect of IPA on LNCaP ([10]; IPA 10 μM, MRS1523 0.01–1 μM): no effect
blockade of the antiproliferative effect of IPA on LNCaP ([10]; MRS1523 0.1 and 1 μM, IPA 0.01 and 0.1 μM): prevented the antiproliferative effect
affinity for the hA3R compared to IPA [11]: approximately sixfold higher

COc1ccccc1NC(=O)Nc1nc(-c2cccnc2)nc2ccccc12 [VUF5574]
inhibition by the antagonist of cAMP modulation by adenosine, IPA and Cl-IB-MECA ([2]; agonists 10 μM, VUF5574 1 μM or 10 μM): largely and significantly inhibited

— article PMC3224645 (Purinergic Signalling, 2011)
